Assay results taken from ChEMBL document CHEMBL4028899, “Tyrocidine A Analogues Bearing the Planar d-Phe-2-Abz Turn Motif: How Conformation Impacts Bioactivity” (J Med Chem, 2017).
≈ marks a conversion by molar mass, not a printed value. Calls of active or inactive are those of the source. No cut-off for these calls is given here. Square brackets hold non-standard residues; d marks the D form. Peptide text beside a SMILES is read from it. Orn = NCCC[C@H](N)C(=O)O; 2Abz = Nc1ccccc1C(=O)O

Key:
Pseudomonas aeruginosa [1] = test: Antibacterial activity against Pseudomonas aeruginosa assessed as induction of total membrane lysis at 4 times MIC after 1 hr by uranyl acetate/lead citrate staining-based transmission electron microscopic method; format: functional
In short: (§1)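 Overnight cultures in non-cation-adjusted MHB were diluted to OD 0.4. 1 mL aliquots were incubated 1 h at 37 °C with compound at 4 x MIC or without compound (control). Cells were washed in Tris buffer (pH 7.4) and fixed in 4% glutaraldehyde for 2 h at room temperature. They were post-fixed in 1% osmium tetroxide, ethanol/acetone dehydrated, epoxy embedded (60 °C, 48 h), ultrathin sectioned and imaged by TEM.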

Escherichia coli = test: Antibacterial activity against Escherichia coli after 18 hrs; format: functional
In short: (§2)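 Broth microdilution in non-cation-adjusted MHB. Overnight 37 °C cultures adjusted to OD 0.1, then diluted 1:100. Two-fold compound dilutions were prepared in the plate before inoculation, with growth and sterility controls. Plates were incubated 18 h at 37 °C and read at OD600. MIC was the lowest concentration with no growth, from three concordant experiments each with three internal replicates.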

Pseudomonas aeruginosa [2] = test: Antibacterial activity against Pseudomonas aeruginosa after 18 hrs; format: functional; in short: as §2
Staphylococcus aureus [3] = test: Antibacterial activity against Staphylococcus aureus after 18 hrs; format: functional; in short: as §2
Staphylococcus aureus [4] = test: Antibacterial activity against Staphylococcus aureus assessed as induction of cell membrane rupture at 4 times MIC after 1 hr by uranyl acetate/lead citrate staining-based transmission electron microscopic method; format: functional; in short: as §1
Staphylococcus aureus [5] = test: Antibacterial activity against Staphylococcus aureus assessed as induction of cell wall rupture at 4 times MIC after 1 hr by uranyl acetate/lead citrate staining-based transmission electron microscopic method; format: functional; in short: as §1
Staphylococcus aureus [6] = test: Antibacterial activity against Staphylococcus aureus assessed as decrease in intracellular density at 4 times MIC after 1 hr by uranyl acetate/lead citrate staining-based transmission electron microscopic method; format: functional, cell-based; in short: as §1
Pseudomonas aeruginosa [7] = test: Antibacterial activity against Pseudomonas aeruginosa assessed as induction of cell blebbing at 4 times MIC after 1 hr by uranyl acetate/lead citrate staining-based transmission electron microscopic method; format: functional; in short: as §1
Candida albicans [8] = test: Antifungal activity against Candida albicans after 48 hrs; format: functional
In short: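 A single C. albicans colony was taken into RPMI, adjusted to OD 0.1 and diluted 1:100. Two-fold compound dilutions were set up as for the bacterial microdilution and incubated 48 h. MIC was scored visually from colonies on the well bottoms as the lowest concentration with no growth, from three concordant experiments each with three internal replicates.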

Candida albicans [9] = test: Antifungal activity against Candida albicans after 48 hrs in presence of 0.39 uM amphotericin B; format: functional
In short: (§3)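 C. albicans in RPMI (OD 0.1, diluted 1:100) was tested by two-fold compound dilution with 48 h incubation. The medium was supplemented with amphotericin B at 0.78 or 1.56 µM, giving a final 0.39 or 0.78 µM per well. MIC was read visually as no colony growth, from three concordant experiments each with three internal replicates.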

Candida albicans [10] = test: Antifungal activity against Candida albicans after 48 hrs in presence of 0.78 uM amphotericin B; format: functional; in short: as §3
[11] = Solubility of the compound in water; format: physicochemical; conditions: buffer
Pseudomonas aeruginosa [12] = test: Antibacterial activity against Pseudomonas aeruginosa assessed as induction of cell membrane rupture at 4 times MIC after 1 hr by uranyl acetate/lead citrate staining-based transmission electron microscopic method; format: functional; in short: as §1

| SMILES | Activity (Pseudomonas aeruginosa [1]) | MIC (Escherichia coli) [µM] | MIC (Pseudomonas aeruginosa [2]) [µM] | MIC (Staphylococcus aureus [3]) [µM] | Activity (Staphylococcus aureus [4]) | Activity (Staphylococcus aureus [5]) | Activity (Staphylococcus aureus [6]) | Activity (Pseudomonas aeruginosa [7]) | MIC (Candida albicans [8]) [µM] | MIC (Candida albicans [9]) [µM] | MIC (Candida albicans [10]) [µM] | solubility [11] | Activity (Pseudomonas aeruginosa [12]) |
| --- | --- | --- | --- | --- | --- | --- | --- | --- | --- | --- | --- | --- | --- |
| CC(C)C[C@@H]1NC(=O)[C@H](CCCN)NC(=O)[C@H](C(C)C)NC(=O)[C@H](Cc2ccc(O)cc2)NC(=O)[C@H](CCCCN)NC(=O)[C@H](CC(N)=O)NC(=O)[C@@H](Cc2ccccc2)NC(=O)[C@H](Cc2ccccc2)NC(=O)c2ccccc2NC(=O)[C@@H](Cc2ccccc2)NC1=O (cyclo([2Abz]F[dF]NKYV[Orn]L[dF])) | Active | 12.5 (≈ 16.2 µg/mL) | 25 (≈ 32.3 µg/mL) | 1.56 (≈ 2.02 µg/mL) | Active | Active | Active | Active | 12.5 (≈ 16.2 µg/mL) | 0.78 | 0.39 | – | – |
| CC(C)C[C@@H]1NC(=O)[C@H](CCCN)NC(=O)[C@H](C(C)C)NC(=O)[C@H](Cc2ccc(O)cc2)NC(=O)[C@H](CCC(N)=O)NC(=O)[C@H](CC(N)=O)NC(=O)[C@@H](Cc2ccccc2)NC(=O)[C@H](Cc2ccccc2)NC(=O)c2ccccc2NC(=O)[C@@H](Cc2ccccc2)NC1=O (cyclo([2Abz]F[dF]NQYV[Orn]L[dF])) | – | 50 (≈ 64.6 µg/mL) | 100 (≈ 129 µg/mL) | 6.25 (≈ 8.08 µg/mL) | – | – | – | – | – | – | – | Insoluble | – |
| C[C@@H]1[C@H](O)[C@@H](C)/C=C/C=C/C=C/C=C/C=C/C=C/C=C/[C@H](O[C@@H]2O[C@H](C)[C@@H](O)[C@H](N)[C@@H]2O)C[C@@H]2O[C@](O)(C[C@@H](O)C[C@@H](O)[C@H](O)CC[C@@H](O)C[C@@H](O)CC(=O)O[C@H]1C)C[C@H](O)[C@H]2C(=O)O [AMPHOTERICIN B] | – | – | – | – | – | – | – | – | 1.56 (≈ 1.44 µg/mL) | – | – | – | – |
| CC(C)C[C@@H]1NC(=O)[C@H](CCCN)NC(=O)[C@H](C(C)C)NC(=O)[C@H](Cc2ccc(O)cc2)NC(=O)[C@H](CCC(N)=O)NC(=O)[C@H](CC(N)=O)NC(=O)[C@@H](Cc2ccccc2)NC(=O)[C@H](Cc2ccccc2)NC(=O)[C@@H]2CCCN2C(=O)[C@@H](Cc2ccccc2)NC1=O [TYROCIDINE A] (cyclo(F[dF]NQYV[Orn]L[dF]P)) | – | 25 (≈ 31.8 µg/mL) | 100 (≈ 127 µg/mL) | 1.56 (≈ 1.98 µg/mL) | Active | Active | Active | – | 3.12 (≈ 3.97 µg/mL) | 0.78 | 0.39 | – | inactive |
